{
  "source": "ChEMBL document CHEMBL3112518",
  "about": "“Design, synthesis and anticancer activity evaluation of novel C14 heterocycle substituted epi-triptolide” (Eur J Med Chem, 2014)",
  "key": {"PC-3": {"system": "PC-3", "assay": "Cytotoxicity against human PC3 cells after 72 hrs by sulforhodamine B assay", "type": "functional, cell-based", "settings": "PC-3, 72 h", "outline": "(§1)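 Cells in 96-well plates were exposed in triplicate to a concentration gradient of each agent at 37 °C for 72 h, and growth was then measured by sulforhodamine B staining. IC50 is the concentration giving 50% growth inhibition relative to untreated control cells, calculated by the logit method.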"}, "SK-OV-3": {"system": "SK-OV-3", "assay": "Cytotoxicity against human SKOV3 cells after 72 hrs by sulforhodamine B assay", "type": "functional, cell-based", "settings": "SK-OV-3, 72 h", "outline": "as §1"}},
  "data": [
    {"compound": "CC(C)[C@]12O[C@H]1[C@@H]1O[C@]13[C@]1(O[C@H]1C[C@H]1C4=C(CC[C@@]13C)C(=O)OC4)[C@]2(O)CNc1ccc2ncncc2c1", "values": [
      {"measurement": "IC50", "setting": "PC-3", "value": 0.781, "unit": "µM"},
      {"measurement": "IC50", "setting": "SK-OV-3", "value": 0.274, "unit": "µM"}
    ]},
    {"compound": "CC(C)[C@]12O[C@H]1[C@@H]1O[C@]13[C@]1(O[C@H]1C[C@H]1C4=C(CC[C@@]13C)C(=O)OC4)[C@]2(O)CNc1ccc2occc(=O)c2c1", "values": [
      {"measurement": "IC50", "setting": "PC-3", "value": 0.341, "unit": "µM"},
      {"measurement": "IC50", "setting": "SK-OV-3", "value": 0.368, "unit": "µM"}
    ]},
    {"compound": "CC(C)[C@]12O[C@H]1[C@@H]1O[C@]13[C@]1(O[C@H]1C[C@H]1C4=C(CC[C@@]13C)C(=O)OC4)[C@]21CN(c2ccc3c(cnn3CCN3CCOCC3)c2)CO1", "values": [
      {"measurement": "IC50", "setting": "PC-3", "value": 0.253, "unit": "µM"},
      {"measurement": "IC50", "setting": "SK-OV-3", "value": 0.152, "unit": "µM"}
    ]},
    {"compound": "CC(C)[C@]12O[C@H]1[C@@H]1O[C@]13[C@]1(O[C@H]1C[C@H]1C4=C(CC[C@@]13C)C(=O)OC4)[C@]2(O)CNc1ccc2oc(=O)ccc2c1", "values": [
      {"measurement": "IC50", "setting": "PC-3", "value": 0.353, "unit": "µM"},
      {"measurement": "IC50", "setting": "SK-OV-3", "value": 0.0872, "unit": "µM"}
    ]},
    {"compound": "CC(C)[C@]12O[C@H]1[C@@H]1O[C@]13[C@]1(O[C@H]1C[C@H]1C4=C(CC[C@@]13C)C(=O)OC4)[C@]2(O)CNc1ccc2c(cnn2CCN2CCOCC2)c1", "values": [
      {"measurement": "IC50", "setting": "PC-3", "value": 0.0366, "unit": "µM"},
      {"measurement": "IC50", "setting": "SK-OV-3", "value": 0.0364, "unit": "µM"}
    ]},
    {"compound": "COC(=O)n1ncc2cc(NC[C@@]3(O)[C@]45O[C@H]4C[C@H]4C6=C(CC[C@]4(C)[C@@]54O[C@H]4[C@@H]4O[C@@]43C(C)C)C(=O)OC6)ccc21", "values": [
      {"measurement": "IC50", "setting": "PC-3", "value": 0.188, "unit": "µM"},
      {"measurement": "IC50", "setting": "SK-OV-3", "value": 0.102, "unit": "µM"}
    ]},
    {"compound": "CC(C)[C@]12O[C@H]1[C@@H]1O[C@]13[C@]1(O[C@H]1C[C@H]1C4=C(CC[C@@]13C)C(=O)OC4)[C@]2(O)CNc1ccc2c(c1)CC(=O)O2", "values": [
      {"measurement": "IC50", "setting": "PC-3", "value": 0.0679, "unit": "µM"},
      {"measurement": "IC50", "setting": "SK-OV-3", "value": 0.0125, "unit": "µM"}
    ]},
    {"compound": "CC(C)[C@]12O[C@H]1[C@@H]1O[C@]13[C@]1(O[C@H]1C[C@H]1C4=C(CC[C@@]13C)C(=O)OC4)[C@]2(O)CNc1ccc2c(cnn2C)c1", "values": [
      {"measurement": "IC50", "setting": "PC-3", "value": 0.132, "unit": "µM"},
      {"measurement": "IC50", "setting": "SK-OV-3", "value": 0.015, "unit": "µM"}
    ]},
    {"compound": "CC(C)[C@]12O[C@H]1[C@@H]1O[C@]13[C@]1(O[C@H]1C[C@H]1C4=C(CC[C@@]13C)C(=O)OC4)[C@]2(O)CNc1cccc2[nH]ccc12", "values": [
      {"measurement": "IC50", "setting": "PC-3", "value": 0.0978, "unit": "µM"},
      {"measurement": "IC50", "setting": "SK-OV-3", "value": 0.0538, "unit": "µM"}
    ]},
    {"compound": "CC(C)[C@]12O[C@H]1[C@@H]1O[C@]13[C@]1(O[C@H]1C[C@H]1C4=C(CC[C@@]13C)C(=O)OC4)[C@]21CN(c2ccc3c(cnn3C)c2)CO1", "values": [
      {"measurement": "IC50", "setting": "PC-3", "value": 0.365, "unit": "µM"},
      {"measurement": "IC50", "setting": "SK-OV-3", "value": 0.0797, "unit": "µM"}
    ]},
    {"compound": "CC(C)[C@]12O[C@H]1[C@@H]1O[C@]13[C@]1(O[C@H]1C[C@H]1C4=C(CC[C@@]13C)C(=O)OC4)[C@]2(O)CNc1ccc2nn(CCN3CCOCC3)cc2c1", "values": [
      {"measurement": "IC50", "setting": "PC-3", "value": 0.0408, "unit": "µM"},
      {"measurement": "IC50", "setting": "SK-OV-3", "value": 0.077, "unit": "µM"}
    ]},
    {"compound": "CC(C)[C@]12O[C@H]1[C@@H]1O[C@]13[C@]1(O[C@H]1C[C@H]1C4=C(CC[C@@]13C)C(=O)OC4)[C@]2(O)CNc1ccc2c(c1)C(C)(C)C(=O)N2C", "values": [
      {"measurement": "IC50", "setting": "PC-3", "value": 0.0849, "unit": "µM"},
      {"measurement": "IC50", "setting": "SK-OV-3", "value": 0.0117, "unit": "µM"}
    ]},
    {"compound": "CC(C)[C@]12O[C@H]1[C@@H]1O[C@]13[C@]1(O[C@H]1C[C@H]1C4=C(CC[C@@]13C)C(=O)OC4)[C@]2(O)CNc1ccc2[nH]ncc2c1", "values": [
      {"measurement": "IC50", "setting": "PC-3", "value": 0.0253, "unit": "µM"},
      {"measurement": "IC50", "setting": "SK-OV-3", "value": 0.0174, "unit": "µM"}
    ]},
    {"compound": "CC(C)[C@]12O[C@H]1[C@@H]1O[C@]13[C@]1(O[C@H]1C[C@H]1C4=C(CC[C@@]13C)C(=O)OC4)[C@]2(O)CNc1cccnc1", "values": [
      {"measurement": "IC50", "setting": "PC-3", "value": 2.81, "unit": "µM"},
      {"measurement": "IC50", "setting": "SK-OV-3", "value": 0.745, "unit": "µM"}
    ]},
    {"compound": "COC(=O)c1cn(C[C@@]2(O)[C@]34O[C@H]3C[C@H]3C5=C(CC[C@]3(C)[C@@]43O[C@H]3[C@@H]3O[C@@]32C(C)C)C(=O)OC5)nn1", "values": [
      {"measurement": "IC50", "setting": "PC-3", "value": "> 10", "unit": "µM"},
      {"measurement": "IC50", "setting": "SK-OV-3", "value": "> 10", "unit": "µM"}
    ]},
    {"compound": "CC(C)[C@]12O[C@H]1[C@@H]1O[C@]13[C@]1(O[C@H]1C[C@H]1C4=C(CC[C@@]13C)C(=O)OC4)[C@]2(O)CNc1ccc2ncccc2c1", "values": [
      {"measurement": "IC50", "setting": "PC-3", "value": 0.452, "unit": "µM"},
      {"measurement": "IC50", "setting": "SK-OV-3", "value": 0.085, "unit": "µM"}
    ]},
    {"compound": "COC(=O)c1n[nH]c2ccc(NC[C@@]3(O)[C@]45O[C@H]4C[C@H]4C6=C(CC[C@]4(C)[C@@]54O[C@H]4[C@@H]4O[C@@]43C(C)C)C(=O)OC6)cc12", "values": [
      {"measurement": "IC50", "setting": "PC-3", "value": 0.264, "unit": "µM"},
      {"measurement": "IC50", "setting": "SK-OV-3", "value": 0.0358, "unit": "µM"}
    ]},
    {"compound": "CC(C)[C@]12O[C@H]1[C@@H]1O[C@]13[C@]1(O[C@H]1C[C@H]1C4=C(CC[C@@]13C)C(=O)OC4)[C@]2(O)CNc1ccc2c(c1)C(=O)CCO2", "values": [
      {"measurement": "IC50", "setting": "PC-3", "value": 0.172, "unit": "µM"},
      {"measurement": "IC50", "setting": "SK-OV-3", "value": 0.0321, "unit": "µM"}
    ]},
    {"compound": "CC(C)[C@]12O[C@H]1[C@@H]1O[C@]13[C@]1(O[C@H]1C[C@H]1C4=C(CC[C@@]13C)C(=O)OC4)[C@]2(O)CNc1ccc2nn(C)cc2c1", "values": [
      {"measurement": "IC50", "setting": "PC-3", "value": 0.097, "unit": "µM"},
      {"measurement": "IC50", "setting": "SK-OV-3", "value": 0.0223, "unit": "µM"}
    ]},
    {"compound": "CC(C)[C@]12O[C@H]1[C@@H]1O[C@]13[C@]1(O[C@H]1C[C@H]1C4=C(CC[C@@]13C)C(=O)OC4)[C@]2(O)CNc1ccc2c(c1)CC(=O)N2", "values": [
      {"measurement": "IC50", "setting": "PC-3", "value": 0.0541, "unit": "µM"},
      {"measurement": "IC50", "setting": "SK-OV-3", "value": 0.0384, "unit": "µM"}
    ]},
    {"compound": "CC(C)[C@]12O[C@H]1[C@@H]1O[C@]13[C@]1(O[C@H]1C[C@H]1C4=C(CC[C@@]13C)C(=O)OC4)[C@]2(O)CNc1ccc2cn[nH]c2c1", "values": [
      {"measurement": "IC50", "setting": "PC-3", "value": 0.188, "unit": "µM"},
      {"measurement": "IC50", "setting": "SK-OV-3", "value": 0.049, "unit": "µM"}
    ]},
    {"compound": "CC(C)[C@]12O[C@H]1[C@@H]1O[C@]13[C@]1(O[C@H]1C[C@H]1C4=C(CC[C@@]13C)C(=O)OC4)[C@]2(O)Cn1cc(-c2ccccc2)nn1", "values": [
      {"measurement": "IC50", "setting": "PC-3", "value": "> 10", "unit": "µM"},
      {"measurement": "IC50", "setting": "SK-OV-3", "value": "> 10", "unit": "µM"}
    ]},
    {"compound": "CC(C)[C@]12O[C@H]1[C@@H]1O[C@]13[C@]1(O[C@H]1C[C@H]1C4=C(CC[C@@]13C)C(=O)OC4)[C@]2(O)Cn1cc(C2CC2)nn1", "values": [
      {"measurement": "IC50", "setting": "PC-3", "value": "> 10", "unit": "µM"},
      {"measurement": "IC50", "setting": "SK-OV-3", "value": "> 10", "unit": "µM"}
    ]},
    {"compound": "CC(C)[C@]12O[C@H]1[C@@H]1O[C@]13[C@]1(O[C@H]1C[C@H]1C4=C(CC[C@@]13C)C(=O)OC4)[C@]2(O)CNc1ccc2nn(CCN3CCCCC3)cc2c1", "values": [
      {"measurement": "IC50", "setting": "PC-3", "value": 0.0661, "unit": "µM"},
      {"measurement": "IC50", "setting": "SK-OV-3", "value": 0.099, "unit": "µM"}
    ]},
    {"compound": "CC(C)[C@]12O[C@H]1[C@@H]1O[C@]13[C@]1(O[C@H]1C[C@H]1C4=C(CC[C@@]13C)C(=O)OC4)[C@]2(O)CNc1ccc2nccnc2c1", "values": [
      {"measurement": "IC50", "setting": "PC-3", "value": 0.157, "unit": "µM"},
      {"measurement": "IC50", "setting": "SK-OV-3", "value": 0.369, "unit": "µM"}
    ]},
    {"compound": "CC(C)[C@]12O[C@H]1[C@@H]1O[C@]13[C@]1(O[C@H]1C[C@H]1C4=C(CC[C@@]13C)C(=O)OC4)[C@H]2O", "note": "[EPITRIPTOIIDE]", "values": [
      {"measurement": "IC50", "setting": "PC-3", "value": 1.32, "unit": "µM"}
    ]}
  ]
}
